Results reported in PubChem BioAssay AID821 (SRMLSC, 2007).
The source made the active and inactive calls.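 Rule for the calls: active = compounds whose fitted half-maximal concentration for reducing fibroblast viability is 100 µM or lower; inactive = the rest.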

Experiment: LL 47 lung fibroblast growth inhibition, concentration-response, selectivity test for endothelial growth inhibitor program, cellular, luminescent ATP readout (AID 821);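 note: 100% = median of untreated cell-only wells and 0% = no luminescence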
Details: LL 47 lung fibroblast viability, ATP luminescence; at 20 µM (top of the series)
How it was run: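 System: LL 47 human lung fibroblast cells. Timing: overnight cell settling, then 72 h compound exposure at 37 °C. Measured by: CellTiter-Glo luminescence. Evaluation: percent viability relative to untreated wells, EC50 via 4-parameter fit.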
For `COc1ccc(-c2cc(C(=O)Nc3cc(C)n(Cc4ccc(Cl)cc4)n3)no2)cc1OC`, the viability was 102% (inactive). For `COc1ccc(CCn2c(=S)[nH]c3cc(C(=O)NCc4ccco4)ccc3c2=O)cc1OC`, the viability was 108% (inactive). With `Cc1ccc(S(=O)(=O)c2c(C)nn(C(C)(C)C)c2OC(=O)c2ccco2)cc1` the viability was 108% (inactive). In the case of `COc1ccc(C(c2sc3ncnn3c2O)N2CC(C)OC(C)C2)cc1OC` (centres undefined), the viability is reported as 98.1% (inactive). With `COc1cc2c(N3CCOCC3)cc(O)c(CC(=O)Nc3ccccc3)c2cc1OC` the viability was 95.9% (inactive). With `Oc1ccc2oc3c(c2c1/C=N/n1cnnc1)CCCC3` the viability was 99.5% (inactive). In the case of `CCN(CC)c1cc(C)c2cc(NC(=O)c3ccc(Br)o3)ccc2n1`, the viability is reported as 93% (inactive). With `Cn1c(=O)c2cc(NCc3ccccc3)nnc2n(C)c1=O` the viability was 100% (inactive). For `Cc1ccc2[nH]c3c(c2c1)CCC3=O`, the viability was 110% (inactive). For `COc1ccc(N/N=C2/CCCCC2=O)cc1`, the viability was 123% (inactive). With `Cc1ccc2c(c1)c1c(n2CC(O)Cn2c(C)nc3ccccc32)/C(=N\O)CCC1` (centres undefined) the viability was 89.6% (inactive). With `CCC(C)[C@@H](NC(=O)OC(C)(C)C)c1nnc(S(=O)(=O)Cc2cccc(C)c2)o1` (some centres undefined) the viability was 91.4% (inactive). With `Cc1nc2c(C(=O)NCCC(C)C)c[nH]n2c(=O)c1Cc1ccccc1F` the viability was 99.7% (inactive). For `COC(=O)C1=C(C)N=c2s/c(=C3\C(=O)Nc4ccccc43)c(=O)n2C1c1ccccc1` (centres undefined), the viability was 80.9% (inactive). For `O=C(Nc1ccc(OC(F)F)c(Cl)c1)Nc1ccc2c(c1)OCO2`, the viability was 109% (inactive). For `Cc1cc(Cl)ccc1OCCCC(N)=O`, the viability was 95% (inactive). For `CC(=O)Nc1ccc(S(=O)(=O)N2CCN(c3nc(NC4CCCC4)c4ccccc4n3)CC2)cc1`, the viability was 84.8% (inactive). In the case of `O=c1[nH]c(=O)n(Cc2ccccc2)c2nc(-c3ccco3)cc(C(F)(F)F)c12`, the viability is reported as 81% (inactive). For `CC1(C)Cc2c(C#N)c(SCC(=O)c3ccccc3)nc(N3CCOCC3)c2CO1`, the viability was 90.1% (inactive). With `Cc1nc(C)c(-c2csc(Nc3cccnc3)n2)s1` the viability was 87.8% (inactive). With `Cc1nc(Nc2ccc3c(c2)OCCO3)c2nnn(Cc3ccccc3Cl)c2n1` the viability was 102% (inactive). With `COC(=O)c1c(C)n(-c2ccc(OC)cc2)c2ccc(O)cc12` the viability was 87.7% (inactive). For `CCC(C)NC(=O)c1c(N)n(/N=C/c2ccccn2)c2nc3ccccc3nc12` (centres undefined), the viability was 116% (inactive). With `CCOC(=O)c1c(N)sc2c(OC)c(Br)ccc12` the viability was 109% (inactive). For `Cc1ccc2c(c1)c1cccc3c1n2CCN3CCC(N)=O`, the viability was 89% (inactive). With `Cc1cccnc1Nc1nc(-c2ccc(O)cc2O)cs1` the viability was 94.8% (inactive). With `CCOc1ccc(NC(=O)c2cc3n(n2)C(C(F)(F)F)CC(c2ccco2)N3)cc1` (centres undefined) the viability was 106% (inactive). For `Cc1cc(/C=C2\C(=N)N3C(SCc4ccccc4)=NSC3=NC2=O)c(C)n1Cc1ccccc1`, the viability was 92.2% (inactive). In the case of `CCN(CC(O)Cn1c2ccccc2c2ccccc21)S(=O)(=O)c1ccc(C)cc1` (centres undefined), the viability is reported as 96.4% (inactive). For `O=C1CSC(c2ccccn2)N1Cc1cn2ccccc2n1` (centres undefined), the viability was 99.9% (inactive). In the case of `Cc1cccc(NC(=O)c2cc(NC(=O)c3ccco3)ccc2N2CCCCC2)c1`, the viability is reported as 82.5% (inactive). With `Cc1ccsc1/C=C/C1=Cc2c(sc(NC(=O)CSc3n[nH]c(N)n3)c2C#N)C(C)(C)C1` the viability was 112% (inactive). For `O=C(Nc1nnc(-c2ccc3c(c2)CCCC3)o1)c1ccc(Cl)cc1Cl`, the viability was 95.8% (inactive). In the case of `CCn1c2c(c3cc(Br)ccc31)CCC/C2=N\O`, the viability is reported as 85.2% (inactive). With `Cc1cc(C(=O)Nc2nc3ccc(S(C)(=O)=O)cc3s2)c(C)o1` the viability was 92.9% (inactive). For `CCOC(=O)c1ccc(NC(=O)c2c(C)[nH]c(C(=O)OCC)c2C)cc1`, the viability was 103% (inactive). For `Cc1nn(CC(=O)Nc2ccc3c(c2)oc2ccccc23)c(=O)c2ccccc12`, the viability was 105% (inactive). In the case of `Cc1ccc2[nH]c(=O)c(C3C(C#N)=C(N)Oc4c3ccc3cccnc43)cc2c1` (centres undefined), the viability is reported as 86.9% (inactive). In the case of `CCCc1cc(C(=O)Cc2ccc(F)cc2)c(O)cc1O`, the viability is reported as 96.5% (inactive). For `O=Cc1ccc(Sc2nnc(-c3ccccc3)o2)c([N+](=O)[O-])c1`, the viability was 89.9% (inactive). For `O=C(Nc1ccc(Cl)c(Cl)c1)C1=Cc2ccccc2OC1`, the viability was 99.6% (inactive). With `N#CCc1nc2c3c4c(sc3ncn2n1)CCCC4` the viability was 102% (inactive). With `Cc1nn(Cc2ccc(Cl)c(Cl)c2)c(C)c1NC(=O)c1cc(-c2ccc3c(c2)OCO3)on1` the viability was 94.2% (inactive). For `O=C(NCCC1=CCCCC1)C1CCN(Cc2cnn(-c3ccccc3)c2-n2cccc2)CC1`, the viability was 92.5% (inactive). With `Cc1nc2sccn2c(=O)c1CCN1CCC(=C(c2ccc(F)cc2)c2ccc(F)cc2)CC1` the viability was 91.4% (inactive). With `Cc1cc(N2CCCCC2)nc2ccc(NC(=O)c3ccc(Br)o3)cc12` the viability was 94.4% (inactive). With `Cc1ccc(-c2nnc(N3CCN(C(=O)CSc4ncn[nH]4)CC3)c3ccccc23)cc1` the viability was 102% (inactive). In the case of `O=C(COc1nc2ccccc2nc1N1CCOCC1)N1CCc2ccccc21`, the viability is reported as 95.5% (inactive). In the case of `O=C(NCc1ccc2c(c1)OCO2)C1CCC(CNS(=O)(=O)c2cccc3nsnc23)CC1` (centres undefined), the viability is reported as 106% (inactive). With `Cc1ccc(C)c(C(C)NC(=O)C2C3CCC(O3)C2C(=O)O)c1` (centres undefined) the viability was 94.5% (inactive). In the case of `Cc1ccc(-n2nnnc2SCC(=O)Nc2ccc3c(c2)COC3=O)cc1C`, the viability is reported as 94.5% (inactive). For `CCCc1c(C)c2cc(C)ccc2[nH]c1=O`, the viability was 110% (inactive). For `CC1CC(C)(C)CC2(C1)NC(=S)N(c1ccccc1)N2` (centres undefined), the viability was 109% (inactive). For `CSc1nnc2n(-c3ccc(C)cc3)c(=O)c3c4c(sc3n12)COC(C(C)C)C4` (centres undefined), the viability was 109% (inactive). With `COc1ccc2cc3cc(C(=O)Nc4ccc5c(c4)OCCO5)oc3nc2c1` the viability was 98.4% (inactive). For `Nc1c(C(=O)NCc2ccc(F)cc2)c2nc3ccccc3nc2n1CCCN1CCOCC1`, the viability was 85.7% (inactive). In the case of `Cc1c(CCOC(=O)C2C3CC4CC(C3)CC2C4)sc[n+]1CC(=O)c1ccc(Br)cc1` (centres undefined), the viability is reported as 93.4% (inactive). With `CC1CCC(C(=O)c2c(O)c3ccccc3oc2=O)CC1` (centres undefined) the viability was 88.2% (inactive). For `Cc1ccc(Cn2nc(C)c(NC(=O)c3cc(-c4ccc5c(c4)OCO5)on3)c2C)cc1`, the viability was 106% (inactive). In the case of `O=S(=O)(Nc1cccnc1)c1ccc(C2CCCCC2)cc1`, the viability is reported as 100% (inactive). With `COC(=O)c1ccccc1NC(=O)c1cc(-c2cccs2)on1` the viability was 90.8% (inactive). For `CCCSc1nc2c(cnn2-c2ccc(C)cc2)c(=O)[nH]1`, the viability was 93.1% (inactive). For `Cc1ccc2[nH]c3c(NCc4ccco4)ncnc3c2c1`, the viability was 85.1% (inactive). With `COc1ccc(NC(=O)CSc2nnc(CNC(=O)COc3ccc(Cl)cc3)o2)c(OC)c1` the viability was 97% (inactive). With `c1cc2c3c(cccc3c1)NC1(CCCCCC1)N2` the viability was 86.2% (inactive). In the case of `CC(Nc1nc(N2CCN(S(C)(=O)=O)CC2)nc2ccccc12)c1ccccc1` (centres undefined), the viability is reported as 92.9% (inactive). In the case of `CCOC(=O)N1CCN(c2ncnc3c2oc2nc(C(C)C)c4c(c23)CCC4)CC1`, the viability is reported as 108% (inactive). For `O=C(CN1CCN(S(=O)(=O)c2ccc(F)cc2)CC1)Nc1ccc2c(c1)OCO2`, the viability was 104% (inactive). For `Cc1ccc(C(=O)Nc2ncc(Cc3ccccc3)s2)o1`, the viability was 103% (inactive). In the case of `COc1ccc(OC)c(-n2nnnc2SCC(=O)Nc2ccc3c(c2)OCCO3)c1`, the viability is reported as 103% (inactive). With `CCCC(=O)Nc1cccc(-c2nc3cc(C)c(C)cc3o2)c1` the viability was 104% (inactive). In the case of `CCCc1ccc(-c2cc(NC(=O)CSc3n[nH]c(N)n3)n(-c3ccccc3)n2)cc1`, the viability is reported as 100% (inactive). In the case of `O=C(CCC1COc2ccccc2O1)Nc1ccc(Cl)cn1` (centres undefined), the viability is reported as 95.5% (inactive). For `CCCCCCCCOC(=O)C1=C(C)Nc2nnnn2C1c1cccs1` (centres undefined), the viability was 117% (inactive). For `Cc1ccc(C(C#N)c2ccc(C(=O)c3ccc(F)cc3)cc2)cc1` (centres undefined), the viability was 97.1% (inactive). For `CCOC(=O)c1c(C)[nH]c(C(=O)OC/C(O)=C(\C#N)c2nc3ccccc3[nH]2)c1C`, the viability was 113% (inactive). For `OC(C#Cc1ccccn1)c1cccs1` (centres undefined), the viability was 98.2% (inactive). For `O=C(Nc1ccc2nn(-c3ccccc3)nc2c1)c1ccc2c(c1)OCCO2`, the viability was 105% (inactive). With `CCOc1cc(N2CCOCC2)c(OCC)cc1NC(=O)COc1ncnc2ccc(Br)cc12` the viability was 100% (inactive). For `OCCNc1nc2ccccc2n1-c1ncnc2sc3c(c12)CCC3`, the viability was 91.9% (inactive). For `Clc1ccccc1-c1ccc(/C=N/n2cnnc2)o1`, the viability was 111% (inactive). With `CCn1c(Cc2ccc(OC)cc2)nnc1SCC(=O)Nc1cccc(C(=O)OC)c1` the viability was 96.9% (inactive). With `Cc1occc1-c1nnc(SCC(=O)NCc2cccs2)n1-c1ccc(F)cc1` the viability was 99.1% (inactive). In the case of `O=c1oc(-c2ccccc2F)nc2c1cnn2-c1ccccc1`, the viability is reported as 105% (inactive). With `CCOC(=O)c1sc(NC(=O)CSc2nnnn2-c2ccc(C)c(C)c2)nc1C` the viability was 83.3% (inactive). With `Cc1cc(C)c2c(c1)SC1=NC(c3ccccc3)(C(F)(F)F)NC(=O)N12` (centres undefined) the viability was 102% (inactive). For `CCOC(=O)N1CCN(C(=O)c2nn(-c3ccc(C)cc3)c(=O)c3c2c2ccccc2n3C)CC1`, the viability was 100% (inactive). With `CCn1nc(C(=O)NC2=NCCS2)c2ccccc2c1=O` the viability was 103% (inactive). For `COc1cccc2c(C)nc(Nc3nc(CSc4nnc(C)s4)cc(=O)[nH]3)nc12`, the viability was 117% (inactive). With `Cc1ccc(N=Nc2c(C)[nH][nH]c2=O)c(C)c1` the viability was 97.6% (inactive). For `CCc1cc(-c2n[nH]c(C)c2Oc2ccc(C(C)C)cc2)c(O)cc1O`, the viability was 85.5% (inactive). For `CCN1CCN(c2ncc(C(=O)Nc3cc(Cl)c(OC)cc3OC)c3ccccc23)CC1`, the viability was 103% (inactive). With `O=C(CC1CCCCC1)c1c(O)c2ccccc2oc1=O` the viability was 88.5% (inactive). For `O=C(Cn1cc(C(=O)c2ccccc2F)c2ccccc21)NCc1ccco1`, the viability was 104% (inactive).
